According to ChEMBL document CHEMBL1141720, “A study of the structure-activity relationship of GABA(A)-benzodiazepine receptor bivalent ligands by conformational analysis with low temperature NMR and X-ray analysis” (Bioorg Med Chem, 2008):
One block for each compound: values may come before it.

Experiments:
Type in all cases: cell-based
[1] = target: GABA A receptor alpha-4/beta-3/gamma-2 (Homo sapiens, UniProt P18507+P28472+P48169); assay: Displacement of [3H]flunitrazepam from human recombinant GABAA alpha-4-beta-3-gamma-2 receptor expressed in HEK293 cells
Method in brief: (§1)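 Membranes from the receptor-expressing cells were harvested in hypotonic 50 mM Tris-acetate, pH 7.4 at 4°C. They were incubated with [3H]flunitrazepam in 0.5 mL for 1 h at 4°C. Nonspecific binding was taken with 100 μM diazepam. Reactions were filtered onto 0.3% polyethyleneimine-treated GF/C filters, washed three times with ice-cold buffer, and counted by liquid scintillation. Protein was measured by Bio-Rad assay against a BSA standard.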

[2] = target: T1, GABA-A receptor; alpha-1/beta-3/gamma-2 (Homo sapiens, UniProt P14867+P18507+P28472); assay: Displacement of [3H]flunitrazepam from human recombinant GABAA alpha-1-beta-3-gamma-2 receptor expressed in HEK293 cells; method in brief: as §1
T1 sequence (P14867 whole entry): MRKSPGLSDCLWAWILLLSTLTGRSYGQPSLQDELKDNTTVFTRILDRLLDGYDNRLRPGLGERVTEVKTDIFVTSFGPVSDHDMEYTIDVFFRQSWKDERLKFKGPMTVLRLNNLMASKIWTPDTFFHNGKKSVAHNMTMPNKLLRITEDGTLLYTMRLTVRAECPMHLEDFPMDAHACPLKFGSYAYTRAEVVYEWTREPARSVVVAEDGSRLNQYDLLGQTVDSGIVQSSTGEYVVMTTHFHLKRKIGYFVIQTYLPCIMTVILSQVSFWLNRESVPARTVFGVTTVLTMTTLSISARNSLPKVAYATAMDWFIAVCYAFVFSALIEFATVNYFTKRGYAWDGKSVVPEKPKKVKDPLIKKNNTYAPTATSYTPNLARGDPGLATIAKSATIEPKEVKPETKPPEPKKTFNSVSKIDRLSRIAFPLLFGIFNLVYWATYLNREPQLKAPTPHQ
T1 sequence (P18507 whole entry): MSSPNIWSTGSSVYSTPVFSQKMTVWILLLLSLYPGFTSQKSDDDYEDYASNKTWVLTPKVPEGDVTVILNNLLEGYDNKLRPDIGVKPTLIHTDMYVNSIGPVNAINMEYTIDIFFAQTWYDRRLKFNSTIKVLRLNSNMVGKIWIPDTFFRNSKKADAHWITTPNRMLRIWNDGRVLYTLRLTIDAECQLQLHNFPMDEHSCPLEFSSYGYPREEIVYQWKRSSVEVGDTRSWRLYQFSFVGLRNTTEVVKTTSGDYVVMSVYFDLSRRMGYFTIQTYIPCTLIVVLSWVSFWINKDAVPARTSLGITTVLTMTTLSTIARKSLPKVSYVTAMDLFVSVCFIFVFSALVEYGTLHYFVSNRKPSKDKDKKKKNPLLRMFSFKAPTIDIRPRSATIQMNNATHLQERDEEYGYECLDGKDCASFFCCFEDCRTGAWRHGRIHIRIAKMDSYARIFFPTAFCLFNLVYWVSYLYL
T1 sequence (P28472 whole entry): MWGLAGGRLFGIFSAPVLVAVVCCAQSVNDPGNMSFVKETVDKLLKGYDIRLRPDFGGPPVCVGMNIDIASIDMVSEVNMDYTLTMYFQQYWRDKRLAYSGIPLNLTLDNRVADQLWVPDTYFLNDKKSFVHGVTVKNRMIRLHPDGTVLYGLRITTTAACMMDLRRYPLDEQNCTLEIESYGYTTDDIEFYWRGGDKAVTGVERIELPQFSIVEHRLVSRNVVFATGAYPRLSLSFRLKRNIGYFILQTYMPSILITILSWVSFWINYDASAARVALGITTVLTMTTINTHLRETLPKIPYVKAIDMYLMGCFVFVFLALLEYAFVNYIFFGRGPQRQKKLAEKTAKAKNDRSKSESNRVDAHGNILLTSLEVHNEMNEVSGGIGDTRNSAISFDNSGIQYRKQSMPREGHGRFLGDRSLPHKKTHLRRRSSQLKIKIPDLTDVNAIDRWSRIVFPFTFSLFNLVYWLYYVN

[3] = target: T2, GABA-A receptor; alpha-2/beta-3/gamma-2 (Homo sapiens, UniProt P18507+P28472+P47869); assay: Displacement of [3H]flunitrazepam from human recombinant GABAA alpha-2-beta-3-gamma-2 receptor expressed in HEK293 cells; method in brief: as §1
T2 sequence (P18507 whole entry): T1 sequence (P18507 whole entry)
T2 sequence (P28472 whole entry): T1 sequence (P28472 whole entry)
T2 sequence (P47869 whole entry): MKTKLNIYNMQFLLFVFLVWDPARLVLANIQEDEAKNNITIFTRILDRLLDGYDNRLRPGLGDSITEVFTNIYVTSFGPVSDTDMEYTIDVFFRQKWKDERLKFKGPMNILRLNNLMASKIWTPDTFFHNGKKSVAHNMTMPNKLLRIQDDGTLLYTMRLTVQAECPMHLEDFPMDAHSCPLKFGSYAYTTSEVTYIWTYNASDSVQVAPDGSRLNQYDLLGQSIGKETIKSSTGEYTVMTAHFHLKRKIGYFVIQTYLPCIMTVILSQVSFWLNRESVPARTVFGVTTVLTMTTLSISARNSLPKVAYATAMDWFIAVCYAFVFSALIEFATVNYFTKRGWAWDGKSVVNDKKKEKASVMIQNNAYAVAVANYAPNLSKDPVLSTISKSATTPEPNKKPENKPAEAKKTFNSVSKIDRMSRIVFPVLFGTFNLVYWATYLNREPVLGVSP

[4] = target: T3, Gamma-aminobutyric acid receptor subunit alpha-3 (Homo sapiens, UniProt P18507+P28472+P34903); assay: Displacement of [3H]flunitrazepam from human recombinant GABAA alpha-3-beta-3-gamma-2 receptor expressed in HEK293 cells; method in brief: as §1
T3 sequence (P34903 whole entry): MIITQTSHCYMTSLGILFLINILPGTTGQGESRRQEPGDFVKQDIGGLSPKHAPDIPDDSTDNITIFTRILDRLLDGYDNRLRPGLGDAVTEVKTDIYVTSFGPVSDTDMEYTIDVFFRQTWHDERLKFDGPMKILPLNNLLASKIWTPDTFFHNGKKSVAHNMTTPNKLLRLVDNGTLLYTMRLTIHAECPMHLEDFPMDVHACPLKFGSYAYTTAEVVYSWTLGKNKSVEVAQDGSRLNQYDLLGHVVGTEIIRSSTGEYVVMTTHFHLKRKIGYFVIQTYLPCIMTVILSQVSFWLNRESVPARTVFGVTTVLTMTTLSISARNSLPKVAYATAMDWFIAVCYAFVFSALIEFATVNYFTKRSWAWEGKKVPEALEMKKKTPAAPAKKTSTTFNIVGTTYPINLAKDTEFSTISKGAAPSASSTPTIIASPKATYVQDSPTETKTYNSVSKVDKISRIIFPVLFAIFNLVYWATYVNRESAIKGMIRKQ

[5] = target: T4, GABA-A receptor; alpha-5/beta-3/gamma-2 (Homo sapiens, UniProt P18507+P28472+P31644); assay: Displacement of [3H]flunitrazepam from human recombinant GABAA alpha-5-beta-3-gamma-2 receptor expressed in HEK293 cells; method in brief: as §1
T4 sequence (P18507 whole entry): T1 sequence (P18507 whole entry)
T4 sequence (P28472 whole entry): T1 sequence (P28472 whole entry)
T4 sequence (P31644 whole entry): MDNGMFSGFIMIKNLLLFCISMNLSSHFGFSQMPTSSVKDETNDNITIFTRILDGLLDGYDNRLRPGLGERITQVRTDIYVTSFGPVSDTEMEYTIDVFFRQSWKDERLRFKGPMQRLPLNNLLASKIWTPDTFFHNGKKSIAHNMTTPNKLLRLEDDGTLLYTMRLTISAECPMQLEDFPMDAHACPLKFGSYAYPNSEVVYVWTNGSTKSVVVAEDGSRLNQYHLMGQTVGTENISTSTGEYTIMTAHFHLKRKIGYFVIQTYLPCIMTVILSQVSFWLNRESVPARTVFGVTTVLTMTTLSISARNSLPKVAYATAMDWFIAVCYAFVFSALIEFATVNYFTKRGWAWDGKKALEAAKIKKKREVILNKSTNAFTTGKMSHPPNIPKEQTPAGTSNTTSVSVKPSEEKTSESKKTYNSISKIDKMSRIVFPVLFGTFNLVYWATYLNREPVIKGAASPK

[6] = target: GABA-A receptor; alpha-6/beta-3/gamma-2 (Homo sapiens, UniProt P18507+P28472+Q16445); assay: Displacement of [3H]flunitrazepam from human recombinant GABAA alpha-6-beta-3-gamma-2 receptor expressed in HEK293 cells; method in brief: as §1
GABA-A receptor; alpha-6/beta-3/gamma-2, sequence (Q16445 whole entry, one chain of several): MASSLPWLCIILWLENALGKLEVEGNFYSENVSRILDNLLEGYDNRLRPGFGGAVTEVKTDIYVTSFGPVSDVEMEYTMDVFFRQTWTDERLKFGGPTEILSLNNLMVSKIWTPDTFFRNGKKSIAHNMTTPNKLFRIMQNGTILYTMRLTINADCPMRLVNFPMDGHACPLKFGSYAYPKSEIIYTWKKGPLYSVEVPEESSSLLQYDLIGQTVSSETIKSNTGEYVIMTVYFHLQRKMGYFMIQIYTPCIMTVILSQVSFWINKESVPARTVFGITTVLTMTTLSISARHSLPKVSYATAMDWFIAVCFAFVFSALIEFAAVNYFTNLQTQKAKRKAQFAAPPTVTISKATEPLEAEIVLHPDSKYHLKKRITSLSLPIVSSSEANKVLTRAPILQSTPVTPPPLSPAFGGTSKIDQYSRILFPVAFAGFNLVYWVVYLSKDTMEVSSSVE

GABA A receptor alpha-4/beta-3/gamma-2, sequence (P48169 whole entry, one chain of several): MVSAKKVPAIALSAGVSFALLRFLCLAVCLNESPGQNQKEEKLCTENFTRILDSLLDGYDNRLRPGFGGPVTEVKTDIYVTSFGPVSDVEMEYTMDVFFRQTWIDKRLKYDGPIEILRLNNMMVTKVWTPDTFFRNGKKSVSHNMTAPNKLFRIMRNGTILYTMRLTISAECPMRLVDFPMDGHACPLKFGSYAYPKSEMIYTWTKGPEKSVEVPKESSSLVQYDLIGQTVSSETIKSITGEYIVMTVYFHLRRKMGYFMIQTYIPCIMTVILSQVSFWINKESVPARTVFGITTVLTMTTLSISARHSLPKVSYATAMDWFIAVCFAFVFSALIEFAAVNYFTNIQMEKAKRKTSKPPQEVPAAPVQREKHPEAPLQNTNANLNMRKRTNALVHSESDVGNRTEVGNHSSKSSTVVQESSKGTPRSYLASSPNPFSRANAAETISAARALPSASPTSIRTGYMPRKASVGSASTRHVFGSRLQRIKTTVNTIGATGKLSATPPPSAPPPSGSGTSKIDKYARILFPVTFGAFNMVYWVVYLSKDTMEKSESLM

SMILES: C#Cc1ccc2c(c1)C(=O)N(C)Cc1c(C(=O)OCC)ncn1-2
- Ki [1]: 5.3 nM

SMILES: CCc1ccc2c(c1)C(=O)N(C)Cc1c(C(=O)OCCCOC(=O)c3ncn4c3CN(C)C(=O)c3cc(CC)ccc3-4)ncn1-2
- Ki [2]: 1850 nM
- Ki [3]: 4700 nM
- Ki [4]: 8550 nM
- Ki [5]: 101 nM
- Ki [6]: 5 µM

SMILES: C#Cc1ccc2c(c1)C(=O)N(C)Cc1c(C(=O)OCCCCCOC(=O)c3ncn4c3CN(C)C(=O)c3cc(C#C)ccc3-4)ncn1-2
- Ki [2]: 231 nM
- Ki [3]: 661 nM
- Ki [4]: 2670 nM
- Ki [5]: 5.4 nM
- Ki [6]: 0.0542 µM

- Ki [2]: 460 nM
- Ki [3]: 5000 nM
- Ki [5]: 5000 nM
- Ki [6]: 5 µM
SMILES: C#Cc1ccc2c(c1)C(c1ccccc1)=NCc1c(C(=O)OCCOCCOC(=O)c3ncn4c3CN=C(c3ccccc3)c3cc(C#C)ccc3-4)ncn1-2

SMILES: C#Cc1ccc2c(c1)C(=O)N(C)Cc1c(C(=O)OCOCOC(=O)c3ncn4c3CN(C)C(=O)c3cc(C#C)ccc3-4)ncn1-2
- Ki [2]: 3800 nM
- Ki [3]: 2690 nM
- Ki [4]: 1860 nM
- Ki [5]: 76.1 nM

SMILES: C#Cc1ccc2c(c1)C(c1ccccc1)=NCc1c(C(=O)OCCCOC(=O)c3ncn4c3CN=C(c3ccccc3)c3cc(C#C)ccc3-4)ncn1-2
- Ki [2]: 236 nM
- Ki [3]: 7.4 nM
- Ki [4]: 272 nM
- Ki [1]: > 5000 nM
- Ki [5]: 194 nM
- Ki [6]: > 5 µM
